# Bioassay records from PubChem.
# ALR inh: inhibitors of human sulfhydryl oxidase ALR | P55789 | purified ALR, DTT oxidation, H2O2 HRP-luminol luminescence | inhibition, % (concentration not given with the values) | 290,000 compounds, 3.8% hits | AID 485317;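 active = mean replicate inhibition above about 79%, with every replicate also reaching it, limit read from the data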
# Target sequence (P55789 whole entry, looked up): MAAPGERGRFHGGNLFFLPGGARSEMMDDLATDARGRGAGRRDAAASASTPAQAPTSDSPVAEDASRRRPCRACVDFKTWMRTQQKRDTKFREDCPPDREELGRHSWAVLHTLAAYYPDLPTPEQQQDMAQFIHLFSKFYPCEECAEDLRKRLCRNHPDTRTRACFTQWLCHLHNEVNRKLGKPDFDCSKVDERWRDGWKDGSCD
# PREPL inh: inhibits the human prolyl oligopeptidase-like enzyme | AID 2751 | 320,000 compounds, 0.68% hits | inhibition, % at 5.96 µM | recombinant PREPL, fluorescence polarization activity-based probe; in the data active = inhibition above about 43%;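 note: 0% = enzyme with DMSO and 100% = wells lacking enzyme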
# SUMO HTRF inh: SUMOylation inhibition | HTRF SUMOylation assay, SAE1/SAE2 + UBC9, in vitro | inhibition, % at 35 µM | 290,000 compounds, 0.36% hits; in the data active = inhibition above about 50%, passing the limit was not always enough
# Rin1 Abl inh: inhibitors of human Rin1-Abl protein interaction | TR-FRET Rin1/Abl binding, biochemical | inhibition, % at 7.35 µM | 360,000 compounds, 0.4% hits; in the data active = inhibition above about 5%, passing the limit was not always enough
# RBBP9 inh: blocks human serine hydrolase RBBP9; O75884; recombinant RBBP9, FP-Rh probe fluorescence polarization; inhibition, % at 7.94 µM; 220,000 compounds, 0.2% hits;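 active = inhibition above the campaign mean of all tested compounds plus 3 SD, cut at about 14% in these data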;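 note: plate controls were DMSO wells with RBBP9 for no effect and wells lacking RBBP9 protein for full effect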
# Target sequence (O75884 whole entry, looked up): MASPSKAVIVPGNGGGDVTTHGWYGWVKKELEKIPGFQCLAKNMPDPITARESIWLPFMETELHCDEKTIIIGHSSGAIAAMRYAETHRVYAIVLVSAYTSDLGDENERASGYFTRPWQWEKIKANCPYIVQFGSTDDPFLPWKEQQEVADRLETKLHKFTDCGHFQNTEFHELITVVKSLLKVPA
#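 Test system: recombinant human RBBP9. Quantity: 2.5 µM RBBP9 dispensing solution, before mixing. Detection: FP readout at 525/598 nm. Reagent: Serine-hydrolase probe FP-Rh, 375 nM pre-mixing. Measure: % inhibition. Control set: DMSO-treated enzyme wells and wells lacking RBBP9. Buffer or medium: Tris-NaCl-Pluronic buffer, pH 8.0. Times: preincubation 30 min plus labeling 45 min at 25 °C.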
# UBC13 inh: blocks human UBC13 polyubiquitin chain formation. 330,000 compounds, 0.47% hits. inhibition, % at 20 µM. P61088. TR-FRET; in the data active = inhibition above about 45%, passing the limit was not always enough
# Target sequence (P61088 whole entry, looked up): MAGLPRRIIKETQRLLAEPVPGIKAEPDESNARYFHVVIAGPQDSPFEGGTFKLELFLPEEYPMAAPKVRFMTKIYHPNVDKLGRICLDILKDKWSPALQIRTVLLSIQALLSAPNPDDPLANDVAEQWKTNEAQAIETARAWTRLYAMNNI
# The depositor's hits bear a star; ? = inconclusive; nt = no result given. Hits are enriched below; roughly 4.3% of the tested compounds scored in any of these assays.
SMILES,ALR inh,PREPL inh,SUMO HTRF inh,Rin1 Abl inh,RBBP9 inh,UBC13 inh
CCc1ccccc1N/N=C(/C)c1c(O)cc(C)oc1=O,98*,-3,2,1,0,3
CCN(CC)c1ccc(C=Nc2ccc(N(C)C)cc2)c(O)c1,98*,17,-59,7,5,-75
C=CCNC(=O)c1ccccc1NC(=O)C1CC(=O)N(C(C)C)C1 (centres undefined),0,11,16,0,nt,-6
COc1cc2c(cc1NC(=O)CSc1ccc(C)cc1)oc1ccccc12,-6,-42,-22,3,-2,8
COc1ccc(O)c(C(=O)c2coc(=N)c(C(=O)Nc3ccc(SC(F)F)cc3)c2)c1,4,10,17,-2,-10,20
O=C(N/N=C/C=C\c1ccco1)c1ccccn1,-3,-1,36,3,-7,-11
O=C(Cc1ccccc1F)NCC(c1ccco1)N1CCCCC1 (centres undefined),1,-1,12,-2,-7,7
O=c1nc2n(c3ncccc13)CCCCC2,-3,9,7,2,-4,-6
O=C(CSc1nc2ccccc2[nH]1)c1ccc(Cl)s1,nt,-3,27,4,1,-4
Cc1ccc(C2Nc3ccccc3NC3=C2C(=O)OC(C)C3)cc1 (centres undefined),99*,7,12,-2,4,4
Cc1ccccc1-n1nc(-c2ccc(N)cc2)cc1N,?,7,12,0,0,-1
CCCc1[nH]nc2c1C(c1ccc(O)c(OC)c1)C(C#N)=C(N)O2 (centres undefined),99*,1,29,-2,-10,-14
CCCCNC(=O)CSc1nc2ccsc2c(=O)n1CCCC(=O)NCCc1ccc(S(N)(=O)=O)cc1,-3,6,8,2,5,11
COc1ccc(C(O)Cn2cc([N+](=O)[O-])nc2C)cc1 (centres undefined),-16,-3,-4,2,-1,1
Cc1cc(C)n(-c2cc(-n3nc(C)cc3C)ncn2)n1,nt,2,3,4,4,2
Cc1ccc(-c2csc(NC(=O)CN3CC(C)OC(C)C3)n2)cc1 (centres undefined),98*,-1,2,-3,nt,3
Cc1cc(C)c(C)c(S(=O)(=O)NCC(=O)Nc2ccc(F)cc2)c1C,-2,-3,-2,0,nt,-6
COc1cc(/C=N/NC(=O)Cn2cnc3ccccc3c2=O)ccc1O,84*,6,16,-6,2,-4
Cc1ccc(C(=O)N2CCN=C2SCc2ccc([N+](=O)[O-])cc2)cc1C,99*,-2,-8,-2,-7,12
Cc1nnc(SCC(=O)Nc2ccc(C(N)=O)cc2)n1-c1ccccc1,-11,-10,-4,3,nt,2
COc1cc2c(C#N)c(N3CCCCC3)nc(N)c2c(N)n1,53,36,91,-7,-9,-19
CC(=O)c1cc(CC=C(C)C)c(O)cc1O,83*,-1,-2,0,-9,0
COCCN(C(=O)CCC(=O)Nc1cc(C)on1)C(C(=O)NC(C)(C)C)c1cccc(OC)c1OC (centres undefined),-4,22,11,1,nt,-1
Cc1cc(OCc2cc(C(=O)N(C)C3CCOC3)no2)cc(C)c1Cl (centres undefined),1,1,-2,1,nt,4
N#CCC(=O)Nc1ccc(C(=O)NNC(=S)NC2CCCCC2)cc1,94*,0,nt,3,nt,17
SMILES,ALR inh,PREPL inh,SUMO HTRF inh,Rin1 Abl inh,RBBP9 inh,UBC13 inh
COc1cc(/C=N/n2c(-c3n[nH]c4c3CCC4)n[nH]c2=S)cc(OC)c1O,95*,-3,21,-1,0,7
Cn1c(CCNC(=O)OC(C)(C)C)n[nH]c1=S,95*,8,16,5,-6,-1
CCc1cc(-c2n[nH]c(=S)n2C(C)c2ccccc2)cs1 (centres undefined),94*,5,5,3,-8,17
Oc1c(Br)cc(/C=N/n2c(-c3ccccc3)n[nH]c2=S)c(Br)c1O,nt,25,55*,nt,nt,nt
Cc1ccc(N=c2oc3cc(O)ccc3cc2C(N)=O)cc1,96*,-69,20,-4,0,4
COc1cc(/C=N/NC(=O)Cn2cnc3c2c(=O)n(C)c(=O)n3C)ccc1O,100*,4,-1,-1,-9,-13
Cc1ccc(S(=O)(=O)NCc2ccc(N3CCN(C(=O)OC(C)(C)C)CC3)cc2)cc1,-1,3,3,2,nt,5
COc1ccc(N2CCN(C(CNC(=O)C(=O)NC3CCCC3)c3ccco3)CC2)cc1 (centres undefined),-5,15,nt,0,nt,1
O=c1/c(=C/c2ccc(O)cc2)sc2n1CCCN=2,98*,-3,19,-3,-5,-7
COc1ccc(N2CCC(CNC(=S)Nc3cccc(OC)c3)C2)cc1 (centres undefined),15,34,-16,nt,-4,4
O=C(NNc1c(Cl)cc(Cl)cc1Cl)c1cccc([N+](=O)[O-])c1,93*,12,-9,-1,-12,-9
COc1ccc(NC(=O)c2ccc3c(=O)n(CC4CCCO4)c(=S)[nH]c3c2)c(OC)c1 (centres undefined),nt,11,13,2,nt,-8
COc1cccc(-c2cnc(C(O)c3c(C)cccc3C)[nH]2)c1 (centres undefined),nt,nt,nt,-2,nt,nt
Cc1cc(-n2c(C)cc(C(=O)CSc3ncnc4ccccc34)c2C)no1,98*,2,-5,2,2,24
Cc1cc(C)cc(OC(=O)COc2ccccc2C)c1,-6,-6,4,3,nt,2
O=c1ccsn1Cc1ccccc1,98*,4,7,-2,-12,0
COc1ccc(CC(=O)Oc2ccc(C)cc2C)cc1,9,-3,-6,0,nt,8
COC(=O)c1ccc(C(=O)Nc2ccc(N)cc2N)cc1,92*,17,30,-1,-4,-16
O=C(CCc1ccccc1)N1CCCC(Nc2ccc(F)cc2)C1 (centres undefined),98*,-2,3,-3,nt,6
C=CCn1c(=NC(=O)CN2C(=O)CCC2=O)sc2cc(S(N)(=O)=O)ccc21,98*,-2,16,0,-1,4
Cc1ccc(CNC(=O)c2ccc(CS(=O)Cc3ccccc3Cl)o2)cc1 (centres undefined),99*,-15,1,-2,nt,1
CCN(CC)c1ccc(NC(=O)c2c(OC)cccc2OC)c(C)c1,99*,-7,-12,0,-12,2
COc1ccc(NC(=O)CSc2nccn2Cc2ccccc2)cc1,-5,-1,12,1,nt,-6
O=C(C1CCCCC1)N1C[C@@H](O)[C@H](n2cc(-c3ccc(F)cc3)nn2)C[C@@H]1c1ccc(Cl)cc1,nt,nt,nt,-1,nt,nt
CC1CC(C)CN(S(=O)(=O)c2cccc(C(=O)N3CCN(c4ccc(F)cc4)CC3)c2)C1 (centres undefined),nt,42,nt,2,nt,7
C=CCN=c1scc(-c2ccccc2)n1/N=C/c1ccccn1,28,13,-10,-2,1,13
CCn1c(=O)c2c3c(sc2n2c(=S)[nH]nc12)CCC3,87*,-6,12,1,-1,2
